Data as given in ChEMBL document CHEMBL1255368, “Posaconazole against Candida glabrata isolates with various susceptibilities to fluconazole” (2008).
Active and inactive are the calls of the source.

Experiments:
[1] = tested on: Nakaseomyces glabratus; experiment: Fungistatic activity against Candida glabrata isolate 4205 assessed as 99.9% reduction of initial fungal load at 0.5 times MIC after 48 hrs using colony count method by time-kill method; assay type: functional, organism-based
Outline: (§1)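 0.5 McFarland suspension from a 48-h plate, diluted 1:10 into MOPS-buffered RPMI 1640 with drug at 0.5× or 8× MIC. Shaken at 35°C; sampled at 0, 2, 4, 8 and 24 h, serially diluted and plated in triplicate on Sabouraud agar for 48 h at 35°C. Detection limit 20 CFU/ml; fungicidal = 99.9% fall from initial inoculum. Each isolate tested at least twice.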

[2] = tested on: Nakaseomyces glabratus; experiment: Antifungal activity against 2.44 x 10^8 CFU fluconazole-susceptible Candida glabrata isolate 4293 infected neutropenic CD1 mouse disseminated candidiasis model assessed as reduction in kidney tissue fungal burden at 1 mg/kg/day, ip administered 24 hrs post infection measured 7 days post infection by colony count method; assay type: functional, organism-based
Outline: (§2)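 Neutropenia induced in male CD1 mice (25 g) with cyclophosphamide 200 mg/kg i.p. on days −4, +1 and +4. Mice were infected i.v. via the tail vein (0.2 ml). Drug was given i.p. at […], starting 24 h post-challenge, for 6 consecutive days. Kidney pairs were homogenized on day 7 and plated on Sabouraud dextrose agar for CFU counts. Groups had 7–8 mice.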

[3] = tested on: Nakaseomyces glabratus; experiment: Fungicidal activity against Candida glabrata isolate 4198 assessed as 99.9% reduction of initial fungal load at 8 times MIC after 48 hrs using colony count method by time-kill method; assay type: functional, organism-based; details: in the assay text read “after 24 hrs” for “after 48 hrs”
Outline: (§3)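 Time-kill assay. The inoculum was set to 0.5 McFarland in water and diluted 1:10 into MOPS-buffered RPMI 1640 with drug at 0.5× or 8× MIC, then shaken at 35°C. Samples were taken at 0, 2, 4, 8 and 24 h, serially diluted and plated in triplicate on Sabouraud agar, with 48 h at 35°C. Detection limit was 20 CFU/ml. Fungicidal was defined as a 99.9% drop from the initial inoculum. Each isolate was tested at least twice.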

[4] = tested on: Candida parapsilosis; experiment: Fungistatic activity against Candida parapsilosis ATCC 22019 assessed as 99.9% reduction of int initial fungal load at 8 times MIC after 48 hrs using colony count method by time-kill method; assay type: functional, organism-based
[5] = tested on: Nakaseomyces glabratus; experiment: Fungistatic activity against Candida glabrata 4370 assessed as 99.9% reduction of int initial fungal load at 0.5 times MIC after 48 hrs using colony count method by time-kill method; assay type: functional, organism-based; outline: as §1
[6] = tested on: Nakaseomyces glabratus; experiment: Antifungal activity against Candida glabrata isolate 4370 after 48 hrs by microdilution method; assay type: functional
Outline: (§4)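 CLSI M27-A2 broth microdilution. Final ranges: POS, CAS, AMB 0.0078–8.0 μg/ml; FLC 0.125–64 μg/ml. Incubated at 35°C, read at 24 and 48 h by OD490. MIC for POS, FLC, CAS: first concentration giving 50% lower turbidity than control; for AMB: 90% lower. Run in quintuplicate; C. parapsilosis ATCC 22019 as quality control.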

[7] = tested on: Nakaseomyces glabratus; experiment: Fungicidal activity against Candida glabrata isolate 4293 assessed as 99.9% reduction of initial fungal load at 8 times MIC […] using colony count method by time-kill method; assay type: functional, organism-based
[8] = tested on: Nakaseomyces glabratus; experiment: Fungicidal activity against Candida glabrata isolate 4205 assessed as 99.9% reduction of initial fungal load at 8 times MIC […] using colony count method by time-kill method; assay type: functional, organism-based; outline: as §3
[9] = tested on: Candida parapsilosis; experiment: Antifungal activity against Candida parapsilosis ATCC 22019 after 48 hrs by microdilution method; assay type: functional; details: Lodderomyces parapsilosis, ATCC 22019, 48 h; outline: as §4
[10] = tested on: Nakaseomyces glabratus; experiment: Antifungal activity against Candida glabrata isolate 4205 after 48 hrs by microdilution method; assay type: functional; outline: as §4
[11] = tested on: Nakaseomyces glabratus; experiment: Antifungal activity against Candida glabrata isolate 4198 after 48 hrs by microdilution method; assay type: functional; details: isolate 4198, 48 h; outline: as §4
[12] = tested on: Nakaseomyces glabratus; experiment: Fungistatic activity against Candida glabrata 4370 assessed as 99.9% reduction of int initial fungal load at 8 times MIC after 48 hrs using colony count method by time-kill method; assay type: functional, organism-based; outline: as §1
[13] = tested on: Nakaseomyces glabratus; experiment: Fungistatic activity against Candida glabrata isolate 4293 assessed as 99.9% reduction of initial fungal load at 0.5 times MIC after 48 hrs using colony count method by time-kill method; assay type: functional, organism-based; outline: as §1
[14] = tested on: Nakaseomyces glabratus; experiment: Antifungal activity against Candida glabrata isolate 4293 after 48 hrs by microdilution method; assay type: functional; outline: as §4
[15] = tested on: Candida parapsilosis; experiment: Fungistatic activity against Candida parapsilosis ATCC 22019 assessed as 99.9% reduction of int initial fungal load at 0.5 times MIC after 48 hrs using colony count method by time-kill method; assay type: functional, organism-based
[16] = tested on: Nakaseomyces glabratus; experiment: Fungistatic activity against Candida glabrata isolate 4198 assessed as 99.9% reduction of initial fungal load at 0.5 times MIC after 48 hrs using colony count method by time-kill method; assay type: functional, organism-based; outline: as §1
[17] = tested on: Nakaseomyces glabratus; experiment: Antifungal activity against 1.04 x 10^8 CFU fluconazole-susceptible Candida glabrata isolate 4293 infected neutropenic CD1 mouse disseminated candidiasis model assessed as reduction in kidney tissue fungal burden at 1 mg/kg/day, ip administered 24 hrs post infection measured 7 days post infection by colony count method; assay type: functional, organism-based; outline: as §2
[18] = tested on: Nakaseomyces glabratus; experiment: Antifungal activity against Candida glabrata isolate 4370 after 24 hrs by microdilution method; assay type: functional; outline: as §4
[19] = tested on: Nakaseomyces glabratus; experiment: Antifungal activity against Candida glabrata isolate 4205 after 24 hrs by microdilution method; assay type: functional; outline: as §4
[20] = tested on: Nakaseomyces glabratus; experiment: Antifungal activity against Candida glabrata isolate 4293 after 24 hrs by microdilution method; assay type: functional
Outline: (§5)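 CLSI M27-A2 broth microdilution. Final drug ranges were 0.0078–8.0 μg/ml for POS, CAS and AMB, and 0.125–64 μg/ml for FLC. Plates were incubated at 35°C and read by OD490 at 24 h. The MIC was the first concentration giving 50% turbidity reduction versus control (POS, FLC, CAS) or 90% (AMB). Run in quintuplicate.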

[21] = tested on: Nakaseomyces glabratus; experiment: Antifungal activity against Candida glabrata isolate 4198 after 24 hrs by microdilution method; assay type: functional; details: isolate 4198, 24 h; outline: as §4
[22] = tested on: Candida parapsilosis; experiment: Antifungal activity against Candida parapsilosis ATCC 22019 after 24 hrs by microdilution method; assay type: functional; details: Lodderomyces parapsilosis, ATCC 22019, 24 h; outline: as §5
[23] = tested on: Nakaseomyces glabratus; experiment: Antifungal activity against 2.44 x 10^8 CFU fluconazole-susceptible Candida glabrata isolate 4293 infected neutropenic CD1 mouse disseminated candidiasis model assessed as reduction in kidney tissue fungal burden at 25 mg/kg/day, ip administered 24 hrs post infection measured 7 days post infection by colony count method; assay type: functional, organism-based
Outline: (§6)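 Male CD1 mice (25 g) made neutropenic with cyclophosphamide 200 mg/kg i.p. on days −4, +1 and +4, then infected i.v. via the lateral tail vein (0.2 ml). Dosing started 24 h post-challenge, once daily for 6 days, 0.2 ml: POS by oral gavage, FLC i.p. On day 7, homogenized kidneys (entire organ) plated on Sabouraud agar; CFU per kidney pair; 7–8 mice per group.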

[24] = tested on: Nakaseomyces glabratus; experiment: Antifungal activity against fluconazole-susceptible Candida glabrata isolate 4205 infected neutropenic CD1 mouse disseminated candidiasis model assessed as reduction in kidney tissue fungal burden at 30 mg/kg/day, po administered 24 hrs post infection measured 7 days post infection by colony count method; assay type: functional, organism-based; outline: as §6
[25] = tested on: Nakaseomyces glabratus; experiment: Antifungal activity against 1.04 x 10^8 CFU fluconazole-susceptible Candida glabrata isolate 4293 infected neutropenic CD1 mouse disseminated candidiasis model assessed as reduction in kidney tissue fungal burden at 25 mg/kg/day, ip administered 24 hrs post infection measured 7 days post infection by colony count method; assay type: functional, organism-based
[26] = tested on: Nakaseomyces glabratus; experiment: Fungistatic activity against Candida glabrata isolate 4198 assessed as 99.9% reduction of initial fungal load at 8 times MIC after 48 hrs using colony count method by time-kill method; assay type: functional, organism-based; outline: as §1
[27] = tested on: Nakaseomyces glabratus; experiment: Antifungal activity against fluconazole-resistant Candida glabrata isolate 4198 infected neutropenic CD1 mouse disseminated candidiasis model assessed as reduction in kidney tissue fungal burden at 30 mg/kg/day, po administered 24 hrs post infection measured 7 days post infection by colony count method; assay type: functional, organism-based; outline: as §6
[28] = tested on: Nakaseomyces glabratus; experiment: Fungistatic activity against Candida glabrata isolate 4205 assessed as 99.9% reduction of initial fungal load at 8 times MIC after 48 hrs using colony count method by time-kill method; assay type: functional, organism-based
[29] = tested on: Nakaseomyces glabratus; experiment: Fungistatic activity against Candida glabrata isolate 4293 assessed as 99.9% reduction of initial fungal load at 8 times MIC after 48 hrs using colony count method by time-kill method; assay type: functional, organism-based; outline: as §1
[30] = tested on: Nakaseomyces glabratus; experiment: Antifungal activity against 2.44 x 10^8 CFU fluconazole-susceptible Candida glabrata isolate 4293 infected neutropenic CD1 mouse disseminated candidiasis model assessed as reduction in kidney tissue fungal burden at 15 mg/kg/day, po administered 24 hrs post infection measured 7 days post infection by colony count method; assay type: functional, organism-based; outline: as §6
[31] = tested on: Nakaseomyces glabratus; experiment: Antifungal activity against 1.04 x 10^8 CFU fluconazole-susceptible Candida glabrata isolate 4293 infected neutropenic CD1 mouse disseminated candidiasis model assessed as reduction in kidney tissue fungal burden at 30 mg/kg/day, po administered 24 hrs post infection measured 7 days post infection by colony count method; assay type: functional, organism-based; outline: as §6

C[C@@H]1[C@H](O)[C@@H](C)/C=C/C=C/C=C/C=C/C=C/C=C/C=C/[C@H](O[C@@H]2O[C@H](C)[C@@H](O)[C@H](N)[C@@H]2O)C[C@@H]2O[C@](O)(C[C@@H](O)C[C@@H](O)[C@H](O)CC[C@@H](O)C[C@@H](O)CC(=O)O[C@H]1C)C[C@H](O)[C@H]2C(=O)O [AMPHOTERICIN B]
1 µg/mL: MIC [6] | MIC [9]
active: Activity [1] | Activity [2] | Activity [3] | Activity [4] | Activity [5] | Activity [7] | Activity [8] | Activity [12] | Activity [13] | Activity [15] | Activity [16] | Activity [17]
0.5 µg/mL: MIC [10] | MIC [11] | MIC [14]

CC[C@H](C)C[C@H](C)CCCCCCCCC(=O)N[C@H]1C[C@@H](O)[C@@H](NCCN)NC(=O)[C@@H]2[C@@H](O)CCN2C(=O)[C@H]([C@H](O)CCN)NC(=O)[C@H]([C@H](O)[C@@H](O)c2ccc(O)cc2)NC(=O)[C@@H]2C[C@@H](O)CN2C(=O)[C@H]([C@@H](C)O)NC1=O [CASPOFUNGIN]
inactive: Activity [3] | Activity [7] | Activity [8]
active: Activity [1] | Activity [2] | Activity [5] | Activity [13] | Activity [15] | Activity [16] | Activity [17]
0.125 µg/mL: MIC [18]
≤ 0.03 µg/mL: MIC [20]
0.25 µg/mL: MIC [19] | MIC [21] | MIC [22]

OC(Cn1cncn1)(Cn1cncn1)c1ccc(F)cc1F [FLUCONAZOLE]
> 64 µg/mL: MIC [11]
16 µg/mL: MIC [6]
active: Activity [1] | Activity [23] | Activity [2] | Activity [24] | Activity [4] | Activity [5] | Activity [26] | Activity [12] | Activity [13] | Activity [28] | Activity [29] | Activity [15] | Activity [16]
1 µg/mL: MIC [10]
32 µg/mL: MIC [14]
inactive: Activity [25] | Activity [27]
4 µg/mL: MIC [9]

CC[C@@H]([C@H](C)O)n1ncn(-c2ccc(N3CCN(c4ccc(OC[C@@H]5CO[C@@](Cn6cncn6)(c6ccc(F)cc6F)C5)cc4)CC3)cc2)c1=O [POSACONAZOLE]
≤ 0.03 µg/mL: MIC [9] | MIC [10]
0.5 µg/mL: MIC [11]
0.06 µg/mL: MIC [6]
inactive: Activity [17]
active: Activity [1] | Activity [23] | Activity [24] | Activity [4] | Activity [25] | Activity [5] | Activity [30] | Activity [26] | Activity [27] | Activity [12] | Activity [13] | Activity [28] | Activity [29] | Activity [15] | Activity [16] | Activity [31]
0.25 µg/mL: MIC [14]
